Screening results as filed in PubChem.
ABCB1 inh – ABCB1 efflux pump inhibitors, primary screen, cell-based, multiplex, flow cytometry, ABCG2 counter-screen | CCRF-Adr cells, JC-1 efflux | inhibition, % at 6.6 µM | 190,000 tested, 0.067% active; in the data active = inhibition above about 40%;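 also: 0% = vehicle and 100% = reference inhibitor; higher value means more JC-1 retained so stronger ABCB1 efflux block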
ABCG2 block – ABCG2 efflux pump inhibitors, primary screen, multiplex with ABCB1, IgMXP3 cells, flow cytometry; AID 1325, 2008; 190,000 tested, 0.1% active; JC-1 efflux; inhibition, % at 6.6 µM;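 active = inhibition above 80%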;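 also: 0% = DMSO and 100% = nicardipine control wells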
Target sequence (Q9UNQ0 whole entry, looked up): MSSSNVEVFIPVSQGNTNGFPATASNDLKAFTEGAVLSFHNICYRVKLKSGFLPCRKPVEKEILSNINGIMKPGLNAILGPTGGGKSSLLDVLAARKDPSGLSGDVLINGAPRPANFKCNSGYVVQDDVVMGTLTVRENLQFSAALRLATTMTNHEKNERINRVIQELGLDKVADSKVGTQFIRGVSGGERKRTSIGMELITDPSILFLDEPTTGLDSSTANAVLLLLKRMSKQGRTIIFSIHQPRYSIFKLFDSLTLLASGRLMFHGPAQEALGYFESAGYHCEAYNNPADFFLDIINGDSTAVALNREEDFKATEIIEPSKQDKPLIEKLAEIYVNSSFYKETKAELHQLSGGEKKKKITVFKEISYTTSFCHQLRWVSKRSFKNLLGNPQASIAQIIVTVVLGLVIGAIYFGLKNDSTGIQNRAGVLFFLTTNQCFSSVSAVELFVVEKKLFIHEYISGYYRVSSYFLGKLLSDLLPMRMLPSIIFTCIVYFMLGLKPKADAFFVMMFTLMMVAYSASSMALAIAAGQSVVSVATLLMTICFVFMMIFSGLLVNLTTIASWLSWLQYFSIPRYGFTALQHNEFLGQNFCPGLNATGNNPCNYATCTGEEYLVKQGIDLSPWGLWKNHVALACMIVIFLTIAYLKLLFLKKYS
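Read-out basis: Efflux inhibition in percent versus controls | Test system: ABCG2 IgMXP3 and barcoded ABCB1 CCRF-Adr cell mix | Quantity: 3 million cells/mL in well | Schedule: 10 min at 25 °C | Control set: Nicardipine as high control, DMSO as low control | Reagent: JC-1 as fluorescent efflux pump substrate | Signal: Flow cytometry of retained JC-1 fluorescence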
ROMK mod – ROMK potassium channel modulators, primary screen, cell-based, thallium flux, MLSMR library | ATP-sensitive inward rectifier potassium channel 1 (Homo sapiens), P48048 | Tet-inducible ROMK, thallium flux fluorescence; actives lie on both sides | B-score at 10 µM | 130,000 tested, 2% active;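 active = signal ratio slope over the read window, or its plate-corrected B-score, at least 3 SD from the plate mean, either direction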;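 also: B-score of the F/F0 ratio slope over 7 to 12 s after thallium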
PMI act hi M6P – human PMI activators, high substrate, primary screen, biochemical, fluorescence intensity, near-saturating mannose 6-phosphate | 190,000 tested, 0.34% active | activation factor at 20 µM | coupled PMI enzyme assay, resazurin fluorescence, 20 min; active compounds read high; 1 = untreated enzyme, 0 = substrate-free blank;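 active = activation factor of 2 or more at 20 µM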
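Technique: Diaphorase-driven resazurin-to-resorufin fluorescence, excitation 544, emission 590 nm | Assay system: Human PMI in coupled enzyme assay | Times: Enzyme reaction with compound 20 min at room temperature | Medium: HEPES-buffered pH 7.4 with magnesium and detergent | Reagent: Mannose-6-phosphate 1.0 mM (near-saturating) plus 0.22 mM NADP+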
PMI act – activators of human PMI, primary screen, biochemical, fluorescence intensity, near-Km mannose 6-phosphate; Mannose-6-phosphate isomerase (Homo sapiens), P34949; purified human PMI, coupled resazurin fluorescence, 20 min; active compounds read high; 1 = vehicle control, 0 substrate-free wells; activation factor at 20 µM; 190,000 tested, 0.005% active; AID 1214, 2008;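 active = activation factor of 2 or more at 20 µM, relative to plate controls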
Cl transport mod – KCC2 cotransporter modulators, thallium flux, primary screen, cell-based, HEK293 KCC2, FluoZin-2 fluorescence, MLSMR | KCC2 cells, thallium flux FluoZin-2 fluorescence | AID 1456, 2008 | 190,000 tested, 2.2% active | B-score of Tl+ flux slope (higher = more flux/activation; lower = inhibition) at 10 µM;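 active = thallium flux slope and its plate-corrected score both differing from the plate sample mean at a set confidence after two filtering rounds, in either direction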;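 also: slope of fluorescence scaled to starting intensity during 10 to 20 s after thallium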
ROMK retest – ROMK channel modulator hit retest, confirmation, cell-based, thallium flux, duplicate, resupplied hits | shares compounds with ROMK mod | fluorescence ratio; active compounds read low | normalized thallium flux (F/F0 slope) at 10 µM | 3,000 tested, 54% active;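 active = Flux at 10 µM at least 3 SD below or above vehicle control mean in one or both replicates; inconclusive = no clear call, values can overlap the other calls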
Starred values were filed as active, the others as inactive; i = inactive; ? = inconclusive; . = no result shown. An excerpt weighted towards active compounds, which were near 3.3% of everything screened.

SMILES	ABCB1 inh	ABCG2 block	ROMK mod	PMI act hi M6P	PMI act	Cl transport mod	ROMK retest
CSc1nc(C)c(C(=O)C[n+]2ccccc2)cc1C#N	.	.	.	.	.	0.62	.
COc1cccc(-c2nc(CS(=O)(=O)CC(=O)NCc3ccccc3OC)c(C)o2)c1	0	5	.	0.9	0.9	-1.4	.
CC1CCCC(C)N1C(=O)Cn1c(SCC(=O)NCc2ccc3c(c2)OCO3)nc2ccccc21 (configuration not stated)	1	1	-3.9*	1	1	.	0.061*
Cc1cc(C)n(-c2c(F)c(F)c(CO)c(F)c2F)n1	0	0	0.02	1.2	0.9	-1.1	.
CCOC(=O)c1cnc(-n2nc(C)cc2C)nc1NC1CCCCC1	0	1	-4.7*	1	0.9	.	0.056*
COc1ccc(/C=C/C(=O)NC(=S)NN2CCCCC2c2cccnc2)cc1OC (configuration not stated)	0	-1	.	0.9	0.9	1.7	.
O=C(Nc1ccc(Br)cc1)C1CCCN1S(=O)(=O)c1cccs1 (configuration not stated)	0	2	-3.3*	1	1	-0.81	0.061*
CCOC(=O)c1cnc2ccc(OCC)cc2c1N1CCN(C)CC1	3	53	.	0.9	1	.	.
CC1CCCC(C(=O)O)N1C(=O)CCS (configuration not stated)	0	1	2.2*	1.1	1.1	-0.49	?
COc1ccc(-n2c(O)c(/C=N/NS(=O)(=O)c3ccc(C)c([N+](=O)[O-])c3)c3ccccc3c2=O)cc1OC	0	-6	-3.3*	1.6	1.3	-1.2	?
COC(=O)c1cc([N+](=O)[O-])c(-n2cncn2)c([N+](=O)[O-])c1	1	3	-7.8*	.	.	-0.61	0.043*
COc1cc2nc(CN3CCOCC3)n(CC(=O)NCC(F)(F)F)c(=O)c2cc1OC	.	.	-0.53	.	.	0.55	.
N#C/C(=C\c1cn(-c2ccccc2)nc1-c1cc2ccccc2o1)c1nc2ccccc2[nH]1	-1	-6	-3.5*	1.2	1.3	i	0.048*
Cc1cccc(-c2nc(CSCC(=O)N3CCN(c4ccccn4)CC3)c(C)o2)c1	1	4	-4.3*	1	1.2	.	0.053*
ClCc1csc(-c2ccccc2Cl)n1	0	2	0.026	1.3	1.4	-0.85	.
CCOC(=O)C1(Cc2ccccc2)CCN(Cc2cn(CC(=O)OC)c3ccccc23)CC1	8	7	-3.3*	0.9	0.9	0.88	0.055*
CSc1nnc(C)c(/C=C/Nc2ccc(F)cc2F)n1	6	14	0.56	1.1	1.3	-0.011	.
CN=c1scc(C)n1/N=C/c1ccc(O)cc1	0	1	.	0.9	0.9	-0.076	.
COc1ccccc1C1SCCN1S(=O)(=O)c1cccc(C(F)(F)F)c1 (configuration not stated)	1	9	-4.3*	0.9	0.8	-1.5	0.066*
CC(=O)c1cnc2n(c1=O)CCS2	0	1	0.025	0.9	1	1.6	.
Cc1cn2c(-c3ccc(Cl)cc3)nnc2s1	0	2	.	0.9	0.9	0.42	0.071
CCCC(C(=O)NCc1ccco1)N(C(=O)CNS(=O)(=O)c1ccccc1)c1ccccc1OC (configuration not stated)	1	2	-4.2*	1	0.9	.	0.058*
CCN1CCN(C(=O)C2CCN(C(=O)c3cc4sccc4n3CC)CC2)CC1	0	1	.	1	1	0.51	.
CN=c1scc(C)n1/N=C/c1ccc(O)cc1O	0	5	.	1	1	.	?
CCc1cccc(NC(=O)CSC2=NS(=O)(=O)c3ccccc32)c1	0	1	.	1	0.9	.	0.059*
SMILES	ABCB1 inh	ABCG2 block	ROMK mod	PMI act hi M6P	PMI act	Cl transport mod	ROMK retest
O=C(COC(=O)c1cc(S(=O)(=O)N2CCOCC2)ccc1O)NCCc1ccccc1	0	5	1.1	1.1	1.1	.	.
CCOC(=O)c1c(CSC(=N)N)n(-c2ccccc2)c2cc(Br)c(OC(C)=O)cc12	.	.	.	.	.	-0.0034	0.058*
NC1=Nc2cccc3cccc1c23	-1	-5	-1.2	0.4	0.9	-0.1	.
CCCCCCCCCCCCCCCC(=O)OC[C@H](COP(=O)([O-])OCC[N+](C)(C)C)OC(=O)CCCCCCCCCCCCCCC	0	0	.	1.1	1.1	0.0037	.
CCOC(=O)c1n[nH]c(=O)c2ccccc12	0	2	1.4	0.9	1	0.43	.
Cn1c(=O)c2c(SCC(=O)N3CCCc4ccccc43)nc(C3CC3)nc2n(C)c1=O	2	2	.	0.8	0.9	-1.1	0.071
Cc1nn(C)c(C(=O)NN)c1Cl	0	0	-0.24	1.3	1.6	0.67	.
Cc1cccc(Nc2nc(CC(=O)O)cs2)c1	0	4	0.58	1.2	1.2	-1.6	.
Cc1cc(C2N=C(N)Nc3nc4ccccc4n32)c(C)n1-c1ccccc1Cl (configuration not stated)	0	1	-5*	0.9	0.9	-0.043	0.059*
O=C(NC1CCCCCC1)c1cc(S(=O)(=O)N2CCCCC2)ccc1N1CCOCC1	1	1	-3.2*	1.9	1.5	-0.055	0.061*
CCOC(=O)C1CCCN(C(=O)c2cnn3c(C(F)F)cc(-c4ccc(C)cc4)nc23)C1 (configuration not stated)	1	2	.	1	1	.	0.073
Cc1nn(CCCC(=O)N2CCN(c3ccc(F)cc3)CC2)c(C)c1[N+](=O)[O-]	1	3	-6*	1.1	1	-0.77	0.054*
CCN(CC)CC(=O)Nc1ccc(-c2nc3cc(NC(=O)CN(CC)CC)ccc3o2)cc1	-1	7	.	1	0.9	-2.2	.
O=C(CSc1ncn[nH]1)Nc1ccc(S(=O)(=O)N2CCCC2)cc1	0	0	.	0.9	0.9	-1.1	.
COc1ccc(-c2nnnn2-c2ccc(F)cc2F)cc1	1	0	-3.3*	1.1	1.1	-0.26	?
O=C(NCC(c1cccs1)N1CCOCC1)c1ccccc1NS(=O)(=O)c1cc([N+](=O)[O-])ccc1Cl (configuration not stated)	-1	-5	.	1.2	1	-2.4	0.068*
